Reference: ChEMBL document CHEMBL3526015, “Metabolism of the c-Fos/activator protein-1 inhibitor T-5224 by multiple human UDP-glucuronosyltransferase isoforms” (Drug Metab Dispos, 2011)

Columns and labels:
[1] = Drug metabolism in human intestinal microsomes assessed as Vmax/Km ratio for T-5224 hydroxyl O-glucuronide formation per mg protein after 10 to 60 mins by HPLC method; format: ADME, Intestine, Microsome
Method in brief: (§1)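 Pooled liver microsomes (0.5 mg/mL) were incubated 10 min. Pooled intestinal microsomes (0.25 mg/mL) ran 10 min at T-5224 10–50 μM and 20 min at 1–5 μM. Buffer was 50 mM Tris-HCl pH 7.5 with 8 mM MgCl2, alamethicin and 2 mM UDPGA, at 37°C, in triplicate. Glucuronides G2/G3 were read by HPLC at 290 nm and fitted for Vmax/Km.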

Liver microsome [2] = experiment: Drug metabolism in pooled human liver microsomes assessed as T-5224 hydroxyl O-glucuronide formation in presence of UDPGA by LC-MS/MS method; format: ADME
Cytochrome P450 2E1 = Cytochrome P450 2E1 (Homo sapiens, UniProt P05181); experiment: Drug metabolism assessed as human CYP2E1-mediated metabolite formation at 2 uM after 30 mins by HPLC method; format: ADME; conditions: recombinant enzyme, 0.5 h
Chain of Cytochrome P450 2E1 (P05181 whole entry): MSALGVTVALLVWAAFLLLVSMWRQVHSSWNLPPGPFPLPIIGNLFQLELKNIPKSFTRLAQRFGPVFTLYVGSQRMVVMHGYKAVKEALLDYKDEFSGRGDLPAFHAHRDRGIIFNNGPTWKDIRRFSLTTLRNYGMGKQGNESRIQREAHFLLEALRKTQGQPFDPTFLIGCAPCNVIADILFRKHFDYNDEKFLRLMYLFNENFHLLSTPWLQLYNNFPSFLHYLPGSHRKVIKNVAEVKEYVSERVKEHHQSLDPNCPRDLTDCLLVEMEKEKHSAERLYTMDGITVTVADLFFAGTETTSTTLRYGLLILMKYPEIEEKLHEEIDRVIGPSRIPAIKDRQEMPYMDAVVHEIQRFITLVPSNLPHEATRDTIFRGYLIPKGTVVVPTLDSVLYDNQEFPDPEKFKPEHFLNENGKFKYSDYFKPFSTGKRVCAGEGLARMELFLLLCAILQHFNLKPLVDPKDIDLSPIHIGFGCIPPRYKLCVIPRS
Method in brief: (§2)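 Each recombinant human P450 was used at 50 pmol/mL with an NADPH-generating system and 2 μM 14C-T-5224 (0.5% DMSO final). Buffer was 100 mM Tris-HCl pH 7.5, except 100 mM potassium phosphate pH 7.4 for CYP2A6 and CYP2C9*1. Incubation ran 30 min at 37°C and was stopped with acetonitrile/methanol. Radioactive metabolite peaks were detected by C18 HPLC.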

Liver microsome [3] = experiment: Drug metabolism in human liver microsomes assessed as T-5224 acyl O-glucuronide formation at 10 uM after 10 mins in presence of beta-estradiol by HPLC method; format: ADME
Method in brief: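 Pooled human liver microsomes or recombinant UGT1A1 were incubated with 10 μM T-5224, 2 mM UDPGA and β-estradiol at 0–500 μM (2% DMSO), in Tris-HCl/MgCl2/alamethicin buffer. Incubation was 10 min (liver microsomes) or 60 min (UGT1A1) at 37°C. G2/G3 were read by HPLC at 290 nm, as mean ± SD, n = 3.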

Cytochrome P450 3A4 = Cytochrome P450 3A4 (Homo sapiens, UniProt P08684); experiment: Drug metabolism assessed as human CYP3A4-mediated metabolite formation at 2 uM after 30 mins by HPLC method; format: ADME; conditions: recombinant enzyme, 0.5 h; method in brief: as §2
Chain of Cytochrome P450 3A4 (P08684 whole entry): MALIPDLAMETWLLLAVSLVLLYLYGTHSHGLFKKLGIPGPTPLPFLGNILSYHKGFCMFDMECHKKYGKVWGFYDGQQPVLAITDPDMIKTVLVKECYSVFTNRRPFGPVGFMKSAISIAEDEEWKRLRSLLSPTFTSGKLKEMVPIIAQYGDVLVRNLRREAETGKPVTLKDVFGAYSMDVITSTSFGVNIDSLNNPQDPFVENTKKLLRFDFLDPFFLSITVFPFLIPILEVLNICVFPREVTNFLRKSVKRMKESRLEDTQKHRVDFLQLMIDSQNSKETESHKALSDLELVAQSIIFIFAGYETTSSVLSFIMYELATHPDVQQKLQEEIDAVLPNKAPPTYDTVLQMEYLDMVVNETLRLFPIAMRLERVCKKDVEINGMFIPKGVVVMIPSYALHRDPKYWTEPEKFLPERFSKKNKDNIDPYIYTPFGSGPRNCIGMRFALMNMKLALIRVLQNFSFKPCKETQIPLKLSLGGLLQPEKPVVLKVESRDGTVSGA

Liver microsome [4] = experiment: Drug metabolism in pooled human liver microsomes assessed as T-5224 acyl O-glucuronide formation in presence of UDPGA by LC-MS/MS method; format: ADME
[5] = Drug metabolism in human intestinal microsomes assessed as T-5224 hydroxyl O-glucuronide formation per mg protein after 10 to 60 mins by HPLC method; format: ADME, Intestine, Microsome; method in brief: as §1
[6] = molecular target: T1, UDP-glucuronosyltransferase 1A3 (Homo sapiens, UniProt P35503); experiment: Substrate inhibition of human UGT1A3-mediated T-5224 hydroxyl O-glucuronide formation after 10 to 60 mins in presence of UDP-glucuronic acid by HPLC method; format: ADME
T1 sequence (P35503 whole entry): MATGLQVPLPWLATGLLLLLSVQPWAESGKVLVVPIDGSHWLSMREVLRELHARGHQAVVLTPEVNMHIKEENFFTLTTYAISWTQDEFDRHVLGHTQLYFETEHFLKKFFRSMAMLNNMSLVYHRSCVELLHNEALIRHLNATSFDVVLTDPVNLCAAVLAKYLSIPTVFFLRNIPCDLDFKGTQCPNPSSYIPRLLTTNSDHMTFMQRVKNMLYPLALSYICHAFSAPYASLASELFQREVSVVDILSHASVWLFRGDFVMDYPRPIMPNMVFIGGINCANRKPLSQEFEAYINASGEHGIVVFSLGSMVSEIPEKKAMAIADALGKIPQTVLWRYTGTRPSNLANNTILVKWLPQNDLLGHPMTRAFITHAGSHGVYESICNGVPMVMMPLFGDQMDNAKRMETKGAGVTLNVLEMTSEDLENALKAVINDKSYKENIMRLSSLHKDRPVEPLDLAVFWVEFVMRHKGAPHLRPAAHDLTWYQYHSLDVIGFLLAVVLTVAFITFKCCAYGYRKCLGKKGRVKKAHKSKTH
Method in brief: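 Recombinant human UGT1A1, UGT1A3 or UGT1A8 from baculovirus-infected insect cells (0.1 mg protein/mL) in 50 mM Tris-HCl pH 7.5, 8 mM MgCl2, alamethicin, 2% DMSO. T-5224 at 1–50 μM with 2 mM UDPGA for 60 min at 37°C. HPLC with UV at 290 nm. Triplicates fitted to a substrate-inhibition model. kcat uses UGT content quantified by immunoblot against recombinant UGT1A1/UGT2B4 standards.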

[7] = Drug metabolism in pooled human intestinal microsomes assessed as T-5224 acyl O-glucuronide formation at 10 uM after 10 mins by HPLC method; format: ADME, Intestine, Microsome
Method in brief: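 T-5224 at 10 μM incubated for 10 min at 37°C with UDPGA (2 mM) in pooled liver (0.5 mg protein/mL) or intestinal (0.25 mg protein/mL) microsomes. Buffer was 50 mM Tris-HCl pH 7.5 with 8 mM MgCl2 and alamethicin, after 5 min preincubation. Stopped with acetonitrile; glucuronides quantified by HPLC at 290 nm.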

[8] = molecular target: T2, UDP-glucuronosyltransferase 1A1 (Homo sapiens, UniProt P22309); experiment: Drug metabolism assessed as human UGT1A1-mediated T-5224 acyl O-glucuronide formation at 5 to 50 uM after 60 mins in presence of UDP-glucuronic acid by HPLC method; format: ADME; conditions: recombinant enzyme, 1 h
T2 sequence (P22309 whole entry): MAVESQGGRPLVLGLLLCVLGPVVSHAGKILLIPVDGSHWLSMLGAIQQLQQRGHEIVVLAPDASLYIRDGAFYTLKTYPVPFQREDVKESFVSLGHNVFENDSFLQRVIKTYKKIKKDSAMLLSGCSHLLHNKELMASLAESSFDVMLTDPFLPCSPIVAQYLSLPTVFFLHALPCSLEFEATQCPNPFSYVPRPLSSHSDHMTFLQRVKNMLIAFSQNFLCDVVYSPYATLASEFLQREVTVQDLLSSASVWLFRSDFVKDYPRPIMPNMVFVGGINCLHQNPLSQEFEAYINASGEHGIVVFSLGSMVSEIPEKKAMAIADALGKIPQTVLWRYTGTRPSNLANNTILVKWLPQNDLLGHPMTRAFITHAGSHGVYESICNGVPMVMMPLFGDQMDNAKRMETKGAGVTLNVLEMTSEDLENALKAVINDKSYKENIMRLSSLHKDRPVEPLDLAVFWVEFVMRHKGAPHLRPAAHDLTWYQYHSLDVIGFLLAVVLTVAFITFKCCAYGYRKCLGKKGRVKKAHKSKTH

[9] = molecular target: T2, UDP-glucuronosyltransferase 1A1; experiment: Drug metabolism assessed as Vmax/Km ratio for human UGT1A1-mediated T-5224 acyl O-glucuronide formation per mg protein after 10 to 60 mins in presence of UDP-glucuronic acid by HPLC method; format: ADME; conditions: recombinant enzyme
Method in brief: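 Kinetics used recombinant UGT1A1, 1A3 or 1A8 (0.1 mg protein/mL) with T-5224 at 1–50 μM, 2 mM UDPGA and 60 min at 37°C, in triplicate. G2/G3 were measured by HPLC at 290 nm and fitted to a substrate-inhibition model (Vmax, Km, Ksi). UGT content was quantified by immunoblot, and kcat = Vmax/E0 was derived from it.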

Vmax/Km [1]: 34.6 µL/min | Drug metabolism (Liver microsome [2]): metabolite_detected | Drug metabolism (Cytochrome P450 2E1): metabolite_not_detected | Drug metabolism (Liver microsome [3]): metabolite_not_detected | Drug metabolism (Cytochrome P450 3A4): metabolite_not_detected | Drug metabolism (Liver microsome [4]): metabolite_detected | Vmax [5]: 106 pmol/min | Ki [6]: 2550 nM | Drug metabolism [7]: metabolite_detected | Drug metabolism [8]: metabolite_detected | Vmax/Km [9]: 83.9 µL/min
SMILES: O=C(O)CCc1cc(C(=O)c2ccc(OC3CCCC3)cc2O)ccc1OCc1ccc2c(O)noc2c1
